According to paper PMC11106139 (Clinical Pharmacokinetics, 2024):

What was measured:
[1] = test system: children with achondroplasia; details: 15 µg/kg per day, 1-year period, analysis of covariance; cited from earlier work
[2] = Population pharmacokinetic; assay type: in vivo, human; details: SOLNC 0.8 and 2 mg/mL (phase III studies and commercial formulations)
In short: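 Pooled plasma data from 159 children with achondroplasia on daily subcutaneous vosoritide (2.5–30 µg/kg) across three phase II and two phase III trials. Samples were assayed by validated ELISA or electrochemiluminescence, and mostly pre-dose points were excluded. The fit was a one-compartment model with change-point first-order absorption (Ka1/Ka2) and first-order elimination, using log-transform-both-sides and SAEM/importance sampling. Covariates were added stepwise (p<0.01) with backward elimination, against a reference weight of 20 kg.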

effect of dosing solution concentration on relative bioavailability (F) [2]: did not have any effect on F
SMILES: CC[C@H](C)[C@@H]1NC(=O)[C@H](CCCNC(=N)N)NC(=O)[C@H](CC(=O)O)NC(=O)[C@H](CC(C)C)NC(=O)[C@H](CCCCN)NC(=O)[C@H](CC(C)C)NC(=O)CNC(=O)[C@H](Cc2ccccc2)NC(=O)[C@@H](NC(=O)CNC(=O)[C@H](CCCCN)NC(=O)[C@H](CO)NC(=O)[C@H](CC(C)C)NC(=O)CNC(=O)[C@H](CCCCN)NC(=O)[C@H](CCCCN)NC(=O)[C@H](CC(N)=O)NC(=O)[C@H](C)NC(=O)CNC(=O)[C@H](CCCCN)NC(=O)[C@H](Cc2ccc(O)cc2)NC(=O)[C@H](CCCCN)NC(=O)[C@H](CCCNC(=N)N)NC(=O)[C@H](C)NC(=O)[C@H](CC(N)=O)NC(=O)[C@@H]2CCCN2C(=O)[C@H](Cc2c[nH]cn2)NC(=O)[C@H](CCC(=O)O)NC(=O)[C@H](CCC(N)=O)NC(=O)CNC(=O)[C@@H]2CCCN2)CSSC[C@@H](C(=O)O)NC(=O)CNC(=O)[C@H](CC(C)C)NC(=O)CNC(=O)[C@H](CO)NC(=O)[C@H](CCSC)NC(=O)[C@H](CO)NC(=O)CNC1=O [vosoritide]
increase in annualized growth velocity (least squares mean change from baseline) compared with placebo [1]: 1.57 cm/year
